Results on 20 compounds are retold here after ChEMBL document CHEMBL1157487, “Discovery of potent CCR4 antagonists: Synthesis and structure-activity relationship study of 2,4-diaminoquinazolines” (Bioorg Med Chem, 2008).

Structures are written as SMILES. pIC50: −log10 of the molar value.

One assay concerns the target T1, C-C chemokine receptor type 4 (Homo sapiens) (UniProt P51679).
T1 sequence (whole entry): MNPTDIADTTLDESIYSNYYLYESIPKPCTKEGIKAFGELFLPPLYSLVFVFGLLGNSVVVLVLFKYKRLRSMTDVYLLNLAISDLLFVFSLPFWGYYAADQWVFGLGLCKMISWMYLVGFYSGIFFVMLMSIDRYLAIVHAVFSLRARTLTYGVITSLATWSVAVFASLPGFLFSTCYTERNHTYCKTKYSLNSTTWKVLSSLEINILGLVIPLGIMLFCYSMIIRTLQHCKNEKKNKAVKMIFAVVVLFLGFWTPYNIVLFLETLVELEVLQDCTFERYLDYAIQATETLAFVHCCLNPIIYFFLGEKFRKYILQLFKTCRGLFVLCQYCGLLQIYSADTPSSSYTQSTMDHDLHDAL
The assay can be described thus: Displacement of [125I]CCl22 from human CCR4 receptor expressed in mouse B300-19 cells at 1 uM by SPA. The class given is cell-based. The procedure, abridged:
(§1)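 SPA on whole human CCR4-expressing B300-19 cells (2×10^5/well) with 25 pM [125I]CCL22 and WGA SPA beads, test compound, in 50 mM Hepes pH 7.4, 5 mM MgCl2, 1 mM CaCl2, 0.1% BSA; 2 h, 25 °C. Nonspecific binding defined with 10 nM unlabeled CCL22. Duplicate, four concentrations, usually two determinations averaged. IC50 by non-linear curve fitting.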
Background: Displacement assays read how much labelled ligand stays bound in the presence of the test substance.
As usually defined, the inhibition is the drop in the measured response relative to a control, in per cent. Low readings indicate a response near the control, high ones a response far below the control. Compound `COc1cc2nc(N3CCOCC3)nc(NC3CCCCCC3)c2cc1OC` displayed an inhibition of 8%.
On to `COc1cc2nc(N3CCC(N4CCCC4)CC3)nc(NC3CCN(Cc4ccccc4)CC3)c2cc1OC`, for which the inhibition was under 0%.
The same measure, in the same setting: the result for `COc1cc2nc(N3CCC(N4CCCC4)CC3)nc(NC3CCCC3)c2cc1OC` reads 17%.
On the same count and under the same terms, the same measure for `COc1cc2nc(NC(C)C)nc(NC3CCCCCC3)c2cc1OC`: 6%; for `COc1cc2nc(N3CCC(N4CCCC4)CC3)nc(N(C)C)c2cc1OC`: under 0%.
Still for that read-out and setting: the result for `COc1cc2nc(N3CCC(Cc4ccccc4)CC3)nc(NC3CCCCCC3)c2cc1OC` reads under 0%.
`COc1cc2nc(N(C)CCc3ccccc3)nc(NC3CCCCCC3)c2cc1OC` gave an inhibition of under 0%.
Still for that read-out and setting: the same measure for `COc1cc2nc(N3CCC(C)CC3)nc(NC3CCCCCC3)c2cc1OC`: 15%.
On the same count and under the same terms, the same measure for `COc1cc2nc(NCc3ccccc3)nc(NC3CCCCCC3)c2cc1OC`: under 0%; for `COc1cc2nc(N3CCC(N(C)C)CC3)nc(NC3CCCCCC3)c2cc1OC`: 77%; for `COc1cc2nc(NCCCN3CCCC3)nc(NC3CCCCCC3)c2cc1OC`: 16%.
In turn, `COc1cc2nc(N3CCN(c4ccccc4)CC3)nc(NC3CCCCCC3)c2cc1OC` gave an inhibition of 7%.
The same measure, in the same setting: the result for `COc1cc2nc(N3CCN(C(C)C)CC3)nc(NC3CCCCCC3)c2cc1OC` reads 68%.
Consider `COc1cc2nc(NCCN3CCCCC3)nc(NC3CCCCCC3)c2cc1OC`, for which the inhibition turned out to be 18%.
Still for that read-out and setting: the same measure for `COc1cc2nc(NCCc3ccccc3)nc(NC3CCCCCC3)c2cc1OC`: under 0%.
In turn, `CCOC(=O)N1CCC(Nc2nc(N3CCC(N4CCCC4)CC3)nc3cc(OC)c(OC)cc23)CC1` registered an inhibition of 6%.
On the same count and under the same terms, the same measure for `COc1cc2nc(N3CCC(N4CCCC4)CC3)nc(NC3CCCCC3)c2cc1OC`: 54%; for `COc1cc2nc(N3CCC(N4CCCC4)CC3)nc(NCCc3ccccc3)c2cc1OC`: 4%.
Still for that read-out and setting: the same measure for `COc1cc2nc(N3CCC(N4CCCC4)CC3)nc(NC3CCCCCCC3)c2cc1OC`: 54%.
Take `CCNc1nc(N2CCC(N3CCCC3)CC2)nc2cc(OC)c(OC)cc12`: the inhibition was under 0%.

A further assay deals with T2, C-C chemokine receptor type 4 (Homo sapiens, UniProt P51679).
T2 sequence (P51679 whole entry): T1 sequence (whole entry)
Put plainly: Antagonist activity at human CCR4 receptor expressed in mouse B300-19 cells by [35S]GTPgammaS binding assay. The class given is functional, cell-based. The method, boiled down: (§2)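 Membranes from human CCR4-expressing B300-19 cells (1 µg protein/well) with 150 pM [35S]GTPγS, 2 µM GDP, 3 nM MDC (CCL22), WGA SPA beads, test compound in 20 mM Hepes-NaOH pH 7.05, 100 mM NaCl, 5 mM MgCl2, 0.2% BSA; 1.5 h, 25 °C. Percent inhibition against no-compound and no-CCL22 controls. Duplicate, four concentrations, usually two determinations averaged. IC50 by non-linear fitting.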
(In general: Binding of GTPγS marks nucleotide exchange on a G protein.)
The pIC50 is the IC50 on a negative log10 scale, so that one unit is a factor of ten. Read a high pIC50 as a small IC50. Compound `COc1cc2nc(N3CCC(N(C)C)CC3)nc(NC3CCCCCC3)c2cc1OC` gave a pIC50 of 6.59.
The same measure, in the same setting: the result for `COc1cc2nc(N3CCN(C(C)C)CC3)nc(NC3CCCCCC3)c2cc1OC` reads 6.66; that for `COc1cc2nc(N3CCC(N4CCCC4)CC3)nc(NC3CCCCC3)c2cc1OC`, 6.32.
Still for that read-out and setting: the same measure for `COc1cc2nc(N3CCC(N4CCCC4)CC3)nc(NC3CCCCCCC3)c2cc1OC`: 6.70.

The target in a further assay is T1, C-C chemokine receptor type 4 (Homo sapiens). Put plainly: Antagonist activity at human CCR4 receptor expressed in mouse B300-19 cells at 1 uM by [35S]GTPgammaS binding assay. It is filed as functional, cell-based. The procedure, abridged: as §2
As to `COc1cc2nc(N3CCOCC3)nc(NC3CCCCCC3)c2cc1OC`, the inhibition is under 0%.
Consider `COc1cc2nc(N3CCC(N4CCCC4)CC3)nc(NC3CCN(Cc4ccccc4)CC3)c2cc1OC`, for which the inhibition came to 4%.
`COc1cc2nc(N3CCC(N4CCCC4)CC3)nc(NC3CCCC3)c2cc1OC` displayed an inhibition of 18%.
The same measure, in the same setting: the same measure for `COc1cc2nc(NC(C)C)nc(NC3CCCCCC3)c2cc1OC`: under 0%; for `COc1cc2nc(N3CCC(N4CCCC4)CC3)nc(N(C)C)c2cc1OC`: under 0%.
On the same count and under the same terms, the result for `COc1cc2nc(N3CCC(Cc4ccccc4)CC3)nc(NC3CCCCCC3)c2cc1OC` reads 1%.
The same measure, in the same setting: the result for `COc1cc2nc(N(C)CCc3ccccc3)nc(NC3CCCCCC3)c2cc1OC` reads under 0%; that for `COc1cc2nc(N3CCC(C)CC3)nc(NC3CCCCCC3)c2cc1OC`, 12%.
With `COc1cc2nc(NCc3ccccc3)nc(NC3CCCCCC3)c2cc1OC`, the inhibition is 13%.
Same read-out and setting: the result for `COc1cc2nc(N3CCC(N(C)C)CC3)nc(NC3CCCCCC3)c2cc1OC` reads 65%; that for `COc1cc2nc(NCCCN3CCCC3)nc(NC3CCCCCC3)c2cc1OC`, 35%.
Same read-out and setting: the same measure for `COc1cc2nc(N3CCN(c4ccccc4)CC3)nc(NC3CCCCCC3)c2cc1OC`: 7%; for `COc1cc2nc(N3CCN(C(C)C)CC3)nc(NC3CCCCCC3)c2cc1OC`: 68%; for `COc1cc2nc(NCCN3CCCCC3)nc(NC3CCCCCC3)c2cc1OC`: 1%.
Same read-out and setting: the same measure for `COc1cc2nc(NCCc3ccccc3)nc(NC3CCCCCC3)c2cc1OC`: 16%; for `CCOC(=O)N1CCC(Nc2nc(N3CCC(N4CCCC4)CC3)nc3cc(OC)c(OC)cc23)CC1`: 10%.
On to `COc1cc2nc(N3CCC(N4CCCC4)CC3)nc(NC3CCCCC3)c2cc1OC`, for which the inhibition came out at 71%.
Same read-out and setting: the same measure for `COc1cc2nc(N3CCC(N4CCCC4)CC3)nc(NCCc3ccccc3)c2cc1OC`: 7%; for `COc1cc2nc(N3CCC(N4CCCC4)CC3)nc(NC3CCCCCCC3)c2cc1OC`: 71%.
Same read-out and setting: the same measure for `CCNc1nc(N2CCC(N3CCCC3)CC2)nc2cc(OC)c(OC)cc12`: 3%.

A further assay concerns the target T2, C-C chemokine receptor type 4. Put plainly: Displacement of [125I]CCl22 from human CCR4 receptor expressed in mouse B300-19 cells by SPA. It is filed as cell-based. The procedure, abridged:
as §1
Compound `COc1cc2nc(N3CCC(N(C)C)CC3)nc(NC3CCCCCC3)c2cc1OC` had a pIC50 of 6.14.
Turning to `COc1cc2nc(N3CCN(C(C)C)CC3)nc(NC3CCCCCC3)c2cc1OC`, the pIC50 is 6.18.
With `COc1cc2nc(N3CCC(N4CCCC4)CC3)nc(NC3CCCCC3)c2cc1OC`, the pIC50 was 5.72.
Same read-out and setting: the same measure for `COc1cc2nc(N3CCC(N4CCCC4)CC3)nc(NC3CCCCCCC3)c2cc1OC`: 5.92.
